Article PMC12416921 (RSC Medicinal Chemistry, 2025)
Read-outs that look alike come from different tables or passages of the source.

Test system: A549 human cancer cell line
Assay: A549 differential cytotoxicity
Type: cell-based
Conditions: for HCR (hypoxia cytotoxicity ratio): A549, oxic vs anoxic IC50, 4 h incubation then 48 h oxic exposure; for IC50: Homo sapiens
Outline: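 A549 cells plated at 6000/well in MEM-alpha with 10% FBS and 0.02 mM 2′-deoxycytidine, attached 2 h. Anoxic arm in a Coy chamber with preconditioned medium and degassed plates; normoxic arm at 95% air/5% CO2. Final 50 μg mL−1 to 5 pg mL−1, duplicate wells. 4 h exposure, then 48 h aerobic without media change.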

[1] = A549, read-out: IC50 [anoxic] (μM) ± SEM
[2] = A549, read-out: IC50 [oxic] (μM) ± SEM

In the case of `COc1cc(C2=CCCc3c2ccc(OC)c3OCc2ccc([N+](=O)[O-])s2)cc(OC)c1OC` [KGP24 (12), 2-(((2-Methoxy-5-(3,4,5-trimethoxyphenyl)-7,8-dihydronaphthalen-1-yl)oxy)methyl)-5-nitrothiophene], the “HCR (hypoxia cytotoxicity ratio)” value is reported as 1.0, the IC50 [1] is reported as 0.48 ± 0.04 µM and the IC50 [2] is reported as 0.46 ± 0.05 µM.
In the case of `COc1cc(C2=CCCc3c2ccc(OC)c3OC(C)c2ccc([N+](=O)[O-])s2)cc(OC)c1OC` (stereo not drawn) [KGP25 (13), 2-(1-((2-Methoxy-5-(3,4,5-trimethoxyphenyl)-7,8-dihydronaphthalen-1-yl)oxy)ethyl)-5-nitrothiophene], the “HCR (hypoxia cytotoxicity ratio)” value is reported as 11.0, the IC50 [1] is reported as 0.25 ± 0.08 µM and the IC50 [2] is reported as 2.74 ± 1.13 µM.
For `COc1cc(C2=CCCc3c2ccc(OC)c3OC(C)(C)c2ccc([N+](=O)[O-])s2)cc(OC)c1OC` [KGP66 (14), 2-(2-((2-Methoxy-5-(3,4,5-trimethoxyphenyl)-7,8-dihydronaphthalen-1-yl)oxy)propan-2-yl)-5-nitrothiophene], the “HCR (hypoxia cytotoxicity ratio)” value was 2.6, the IC50 [1] was 0.05 ± 0.01 µM and the IC50 [2] was 0.13 ± 0.06 µM.
In the case of `COc1cc(C2=CCCc3c2ccc(OC)c3OCc2cnc([N+](=O)[O-])n2C)cc(OC)c1OC` [KGP105 (15), 5-(((2-Methoxy-5-(3,4,5-trimethoxyphenyl)-7,8-dihydronaphthalen-1-yl)oxy)methyl)-1-methyl-2-nitro-1H-imidazole], the “HCR (hypoxia cytotoxicity ratio)” value is reported as 6.2, the IC50 [1] is reported as 0.04 ± 0.003 µM and the IC50 [2] is reported as 0.25 ± 0.02 µM.
`COc1cc(C2=CCCc3c2ccc(OC)c3OC(C)c2cnc([N+](=O)[O-])n2C)cc(OC)c1OC` (stereo not drawn) [KGP291 (16), 5-(1-((2-Methoxy-5-(3,4,5-trimethoxyphenyl)-7,8-dihydronaphthalen-1-yl)oxy)ethyl)-1-methyl-2-nitro-1H-imidazole] was tested, and the “HCR (hypoxia cytotoxicity ratio)” value was 7.6, the IC50 [1] was 0.05 ± 0.004 µM and the IC50 [2] was 0.38 ± 0.03 µM.
`COc1cc(C2=CCCCc3c2ccc(OC)c3OC(C)c2cnc([N+](=O)[O-])n2C)cc(OC)c1OC` (stereo not drawn) [KGP292 (22), 5-(1-((3-Methoxy-9-(3,4,5-trimethoxyphenyl)-6,7-dihydro-5H-benzo[7]annulen-4-yl)oxy)ethyl)-1-methyl-2-nitro-1H-imidazole] was tested, and the “HCR (hypoxia cytotoxicity ratio)” value was 4.8, the IC50 [1] was 0.14 ± 0.04 µM and the IC50 [2] was 0.67 ± 0.13 µM.
`COc1cc(C2=CCCCc3c2ccc(OC)c3OCc2cnc([N+](=O)[O-])n2C)cc(OC)c1OC` [KGP293 (21), 5-(((3-Methoxy-9-(3,4,5-trimethoxyphenyl)-6,7-dihydro-5H-benzo[7]annulen-4-yl)oxy)methyl)-1-methyl-2-nitro-1H-imidazole] was tested, and the “HCR (hypoxia cytotoxicity ratio)” value was 9.0, the IC50 [1] was 0.04 ± 0.005 µM and the IC50 [2] was 0.36 ± 0.02 µM.
`COc1cc(C2=CCCCc3c2ccc(OC)c3OC(C)c2ccc([N+](=O)[O-])s2)cc(OC)c1OC` (stereo not drawn) [KGP304 (20), 2-(1-((3-Methoxy-9-(3,4,5-trimethoxyphenyl)-6,7-dihydro-5H-benzo[7]annulen-4-yl)oxy)ethyl)-5-nitrothiophene] was tested, and the “HCR (hypoxia cytotoxicity ratio)” value was 6.0, the IC50 [1] was 0.38 ± 0.12 µM and the IC50 [2] was 2.27 ± 1.01 µM.
For `COc1cc(C2=CCCCc3c2ccc(OC)c3OCc2ccc([N+](=O)[O-])s2)cc(OC)c1OC` [KGP305 (19), 2-(((3-Methoxy-9-(3,4,5-trimethoxyphenyl)-6,7-dihydro-5H-benzo[7]annulen-4-yl)oxy)methyl)-5-nitrothiophene], the “HCR (hypoxia cytotoxicity ratio)” value was 0.2, the IC50 [1] was 0.22 ± 0.09 µM and the IC50 [2] was 0.05 ± 0.005 µM.
With `COc1ccc2c(C(=O)c3cc(OC)c(OC)c(OC)c3)c(-c3ccc(OC)c(OCc4ccc([N+](=O)[O-])s4)c3)[nH]c2c1` [KGP311 (23), (6-Methoxy-2-(4-methoxy-3-((5-nitrothiophen-2-yl)methoxy)phenyl)-1H-indol-3-yl)(3,4,5-trimethoxyphenyl)methanone] the “HCR (hypoxia cytotoxicity ratio)” value was 79.7, the IC50 [1] was 0.07 ± 0.04 µM and the IC50 [2] was 5.58 ± 3.59 µM.
In the case of `COc1ccc2c(C(=O)c3cc(OC)c(OC)c(OC)c3)c(-c3ccc(OC)c(OC(C)c4ccc([N+](=O)[O-])s4)c3)[nH]c2c1` (stereo not drawn) [KGP343 (24), (6-Methoxy-2-(4-methoxy-3-(1-(5-nitrothiophen-2-yl)ethoxy)phenyl)-1H-indol-3-yl)(3,4,5-trimethoxyphenyl)methanone], the “HCR (hypoxia cytotoxicity ratio)” value is reported as 33.8, the IC50 [1] is reported as 0.12 ± 0.06 µM and the IC50 [2] is reported as 4.06 ± 1.89 µM.
In the case of `COc1ccc2c(C(=O)c3cc(OC)c(OC)c(OC)c3)c(-c3ccc(OC)c(OC(C)(C)c4ccc([N+](=O)[O-])s4)c3)[nH]c2c1` [KGP354 (25), (6-Methoxy-2-(4-methoxy-3-((2-(5-nitrothiophen-2-yl)propan-2-yl)oxy)phenyl)-1H-indol-3-yl)(3,4,5-trimethoxyphenyl)methanone], the “HCR (hypoxia cytotoxicity ratio)” value is reported as 79, the IC50 [1] is reported as 0.07 ± 0.02 µM and the IC50 [2] is reported as 5.53 ± 2.22 µM.
For `Nc1n[n+]([O-])c2ccccc2[n+]1[O-]` [TPZ (1), tirapazamine, reference compound], the “HCR (hypoxia cytotoxicity ratio)” value was 8.9, the IC50 [1] was 7.1 µM and the IC50 [2] was 63.5 µM.
